Measurements reported in ChEMBL document CHEMBL3632601, “Actinoramide A Identified as a Potent Antimalarial from Titration-Based Screening of Marine Natural Product Extracts” (J Nat Prod, 2015).
Calls of active or inactive are those of the source. The rule behind the calls is not given here.

Assays:
[1] = tested on: Plasmodium falciparum; assay: Antiplasmodial activity against Plasmodium falciparum cp250 after 72 hrs by SYBR green DNA-staining parasite viability assay; format: functional, organism-based
Outline: (§1)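 Intra-erythrocytic P. falciparum growth in 1536-well format. Infected RBCs at 0.3% parasitemia and 2.5% hematocrit (final) were exposed to compound at 37 °C, 5% CO2, for 72 h. Lysis buffer was added (Tris-HCl, EDTA, saponin, Triton X-100, SYBR Green I), followed by overnight incubation in the dark at 22–24 °C. Fluorescence read at 485/535 nm. Artemisinin and mefloquine served as positive controls, DMSO as negative. EC50 from curve fits, duplicate titrations.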

[2] = tested on: HepG2; assay: Cytotoxicity against human HepG2 cells after 72 hrs by CellTiter-Glo assay; details: hepg2, 72 h
[3] = tested on: HEK293; assay: Cytotoxicity against human HEK293 cells after 72 hrs by CellTiter-Glo assay; details: hek293, 72 h
[4] = tested on: Plasmodium falciparum; assay: Antiplasmodial activity against Plasmodium falciparum HB3 after 72 hrs by SYBR green DNA-staining parasite viability assay; format: functional, organism-based; outline: as §1
[5] = tested on: Plasmodium falciparum; assay: Antiplasmodial activity against Plasmodium falciparum Dd2 after 72 hrs by SYBR green DNA-staining parasite viability assay; format: functional, organism-based; outline: as §1
[6] = tested on: Plasmodium falciparum; assay: Antiplasmodial activity against Plasmodium falciparum GB4 after 72 hrs by SYBR green DNA-staining parasite viability assay; format: functional, organism-based; outline: as §1
[7] = tested on: Plasmodium falciparum; assay: Antiplasmodial activity against Plasmodium falciparum 7G8 after 72 hrs by SYBR green DNA-staining parasite viability assay; format: functional, organism-based; outline: as §1
[8] = tested on: Jurkat; assay: Cytotoxicity against human Jurkat cells after 72 hrs by SYBR Green viability assay; format: cell-based
[9] = tested on: Plasmodium falciparum; assay: Inhibition of aspartyl protease activity of plasmepsin in Plasmodium falciparum extracts using EDANSCOCH2CH2CO-ALERMFLSFP-Dap(DABCYL)OH as substrate after 15 mins by fluorescence assay
Outline: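 Saponin-treated, RBC-depleted P. falciparum extract (plasmepsin pellet, 0.16% final) in 100 mM sodium acetate pH 5.0, 20% glycerol. Compound pin-transferred, then 15 min preincubation with enzyme. EDANS-DABCYL Plasmepsin II substrate added at 5 or 10 μM final, under KM conditions. Fluorescence (ex 336/em 490 nm) read over 3 h. EC50 calculated from plotted data.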

SMILES | Activity [1] | Activity [2] | Activity [3] | Activity [4] | Activity [5] | Activity [6] | Activity [7] | EC50 ([1]; cp250, 72 h) | EC50 [8] | EC50 ([4]; HB3, 72 h) | EC50 ([5]; Dd2, 72 h) | inhibition [9] | EC50 ([6]; GB4, 72 h) | EC50 ([7]; 7G8, 72 h)
COCC(=O)N[C@@H](C(=O)N1NCCC[C@H]1C(=O)N[C@@H](Cc1ccccc1)[C@@H](O)[C@H](C)C(=O)NC1CNC(=O)NC1=O)[C@H](O)C(C)C (some centres not stated) | inactive | Non-toxic | Non-toxic | inactive | inactive | inactive | inactive | – | – | – | – | – | – | –
COCC(=O)N[C@@H](C(=O)N1NCCC[C@H]1C(=O)N[C@@H](Cc1ccccc1)[C@@H](O)[C@H](C)C(=O)N[C@H]1CCN(C(C)=O)C1=O)[C@H](O)C(C)C | Active | Non-toxic | Non-toxic | Active | Active | Active | Active | – | – | – | – | – | – | –
COCC(=O)N[C@@H](C(=O)N1NCCC[C@H]1C(=O)N[C@@H](Cc1ccccc1)[C@@H](O)[C@H](C)C(=O)N[C@H]1CCN(C(N)=O)C1=O)[C@H](O)C(C)C | – | Non-toxic | Non-toxic | – | – | – | – | 200 nM | 90000 nM | 200 nM | 200 nM | inactive | 200 nM | 200 nM
COCC(=O)N[C@@H](C(=O)N1NCCC[C@H]1C(=O)N[C@@H](Cc1ccccc1)[C@@H](O)[C@H](C)C(=O)N[C@H]1CCNC1=O)[C@H](O)C(C)C | Active | Non-toxic | Non-toxic | Active | Active | Active | Active | – | – | – | – | – | – | –
COCC(=O)N[C@@H](C(=O)N1NCCC[C@H]1C(=O)N[C@@H](Cc1ccccc1)[C@@H](O)[C@H](C)C(=O)N[C@@H]1CCN(C(N)=O)C1=O)[C@H](O)C(C)C | Active | Non-toxic | Non-toxic | Active | Active | Active | Active | – | – | – | – | – | – | –
COCC(=O)N[C@@H](C(=O)N1N=CCC[C@H]1C(=O)N[C@@H](Cc1ccccc1)[C@@H](O)[C@H](C)C(=O)N[C@H]1CCN(C(N)=O)C1=O)[C@H](O)C(C)C | Active | Non-toxic | Non-toxic | Active | Active | Active | Active | – | – | – | – | – | – | –
COCC(=O)N[C@@H](C(=O)N1NCCC[C@H]1C(=O)N[C@@H](Cc1ccccc1)[C@@H](O)[C@H](C)C(=O)N[C@H]1CCC(=O)NC1=O)[C@H](O)C(C)C | – | Non-toxic | Non-toxic | – | – | – | – | – | 30000 nM | – | – | – | – | –
